Assay results from publication PMC3832945 (Molecular pharmaceutics, 2013).
Values belong to the compound of their own block, whether it stands above or below them. Peptide text beside a SMILES is read from it.

Tests used:
[1] = tested on: Myeloperoxidase activity (a measure of neutrophil migration); assay: Myeloperoxidase; type: in vivo, mouse; conditions: for effect on MPO activity: 10 μM
How it was run: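 Jejunum or colon of wild-type and PepT1 knockout mice perfused in situ with Krebs–Ringer buffer (jejunum 0.067, colon 0.1 mL/min) for 30 min. Then 10 μM test compound, ± 50 mM GlyGly, for 4 h. MPO by o-dianisidine/H2O2 oxidation at pH 6.0, A460 over 2 min, reported as IU/g wet tissue. n = 5, mean ± SE, ANOVA/Tukey.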

[2] = biological target: T1, PepT1 (Mus musculus, UniProt Q9JIP7); assay: In situ single-pass jejunal perfusion of [3H]fMet-Leu-Phe; type: in vivo
T1 sequence (Q9JIP7 1-709): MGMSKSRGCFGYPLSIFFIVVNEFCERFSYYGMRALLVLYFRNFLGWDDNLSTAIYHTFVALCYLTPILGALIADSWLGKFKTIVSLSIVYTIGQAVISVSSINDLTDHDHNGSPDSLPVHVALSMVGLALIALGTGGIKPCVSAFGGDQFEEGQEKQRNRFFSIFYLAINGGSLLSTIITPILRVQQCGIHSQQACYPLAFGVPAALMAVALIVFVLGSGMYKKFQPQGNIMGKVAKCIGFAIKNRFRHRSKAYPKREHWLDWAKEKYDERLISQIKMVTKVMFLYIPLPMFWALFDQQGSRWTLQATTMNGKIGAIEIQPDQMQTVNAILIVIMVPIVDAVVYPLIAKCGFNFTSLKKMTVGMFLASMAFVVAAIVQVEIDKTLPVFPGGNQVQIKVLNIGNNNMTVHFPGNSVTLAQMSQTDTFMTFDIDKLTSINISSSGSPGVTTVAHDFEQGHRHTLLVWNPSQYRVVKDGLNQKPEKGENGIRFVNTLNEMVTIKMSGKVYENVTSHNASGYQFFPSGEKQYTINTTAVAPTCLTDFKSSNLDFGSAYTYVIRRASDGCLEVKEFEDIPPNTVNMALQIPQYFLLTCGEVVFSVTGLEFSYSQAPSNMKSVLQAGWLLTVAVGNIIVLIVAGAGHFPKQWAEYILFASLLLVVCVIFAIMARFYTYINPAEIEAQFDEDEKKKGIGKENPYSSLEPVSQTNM

[3] = Metabolism in intestinal segments; type: in vitro ADME, mouse; conditions: wild-type mice, 0.8 mM, 5 min, 37 °C
How it was run: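 Wild-type intestinal pieces, 1 cm, opened longitudinally to expose the lumen. Incubated in PBS pH 7.4 with 0.8 mM test compound, 5 min, 37 °C, then iced and stopped with 10% TFA. Spun 12 000g, 5 min. Supernatant on reversed-phase C18 HPLC, UV 210 nm, 15–30% acetonitrile (0.1% TFA) gradient over 30 min. Parent and fragments identified with standards.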

[4] = tested on: PepT1; assay: Regional intestinal permeability; type: in vivo, mouse; conditions: colon, 0.1 μM
How it was run: (§1)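 Each region perfused separately in situ in fasted, pentobarbital-anaesthetised (40–60 mg/kg ip) wild-type and PepT1 knockout mice at 31 °C. Perfusate: 135 mM NaCl, 5 mM KCl, 10 mM MES pH 6.5, [14C]inulin, 2 μCi/ml (0.1 μM) labelled compound, 100 mM Phe, 0.1 mL/min. Outflow sampled every 10 min for 90 min and counted. Inulin-corrected steady-state Peff from parallel-tube model; n = 6.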

[5] = biological target: T1, PepT1; assay: Regional intestinal permeability; type: in vivo
How it was run: as §1

[6] = Hydrolysis kinetics in jejunal homogenates; type: in vitro ADME, mouse; conditions: 0.4–100 μM, 1 min, 37 °C
How it was run: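 Jejunal mucosa scraped from wild-type or PepT1 knockout mice and homogenised in ice-cold PBS for 2 min. Spun at 12 000g for 15 min; supernatant protein at 0.5 mg/mL. Incubated with [3H-Phe]-labelled test compound at 0.4–100 μM, 1 min, 37 °C. Stopped with 10% TFA, HPLC with radiochemical detection. Rate from parent loss; Vmax and Km fitted; n = 4, mean ± SE.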

[7] = Exposure in portal vein during jejunal perfusion; type: in vivo, mouse; conditions: 90 min jejunal perfusion of 0.1 μM [3H-Phe]fMet-Leu-Phe, wild-type mice
How it was run: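 Wild-type jejunal single-pass perfusion with 2 μCi/ml (0.1 μM) [3H-Phe]-labelled tripeptide; portal venous blood drawn at 80–90 min. Intact tripeptide and [3H-Phe] measured by HPLC with radiochemical detection: isocratic 30% acetonitrile plus 0.1% TFA, 1.0 mL/min, ambient. Peaks assigned with radiolabelled standards.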

[8] = 50 mM inhibitor, jejunal perfusion, PepT1 knockout mice
[9] = 50 mM inhibitor, jejunal perfusion, wild-type mice

Compound: NCC(=O)NCC(=O)O [GlyGly, glycylglycine] (H-Gly-Gly-OH)
effect of coperfused dipeptide on fMet-Leu-Phe-induced MPO activity ([1]; jejunum, wild-type mice, 10 μM fMet-Leu-Phe + 50 mM GlyGly, 4 h): returned to control values

Compound: NCC(=O)N1CCC[C@H]1C(=O)O [GlyPro, glycylproline] (H-Gly-Pro-OH)
Ki [2]: 100 mM
reduction of fMet-Leu-Phe uptake by inhibitor ([2]; 50 mM inhibitor, 0.1 μM [3H]fMet-Leu-Phe, jejunal perfusion, wild-type mice): 33%
effect of inhibitor on permeability of fMet-Leu-Phe [2, 8]: but not in PepT1 knockout animals
effect of inhibitor on permeability of fMet-Leu-Phe [2, 9]: significantly reduced

effect of inhibitor on permeability of fMet-Leu-Phe [2, 8]: no effect
effect of inhibitor on permeability of fMet-Leu-Phe [2, 9]: no effect
Compound: N[C@@H](Cc1c[nH]cn1)C(=O)O [L-histidine]

Compound: CSCC[C@H](NC=O)C(=O)N[C@@H](CC(C)C)C(=O)N[C@@H](Cc1ccccc1)C(=O)O [fMet-Leu-Phe, N-formyl-methionyl-leucyl-phenylalanine]
effect on MPO activity ([1]; colon, wild-type and PepT1 null mice, 4 h): without change
effect on MPO activity ([1]; jejunum, PepT1 knockout mice, 4 h): no effect
increase in MPO activity ([1]; jejunum, wild-type mice, 4 h perfusion of 10 μM fMet-Leu-Phe): about 2 fold
hydrolysis in intestinal segments ([3]; duodenum and jejunum): substantial hydrolysis
hydrolysis in intestinal segments ([3]; ileum and colon): only minor hydrolysis
effective permeability in PepT1 knockout versus wild-type mice [4]: did not differ between the two genotypes
residual permeability in PepT1 knockout relative to wild-type mice ([5]; duodenal, jejunal and ileal segments, on average): ~10%
effective permeability in PepT1 knockout versus wild-type mice ([5]; duodenum, jejunum and ileum, 0.1 μM): considerably lower
Vmax of hydrolysis ([6]; PepT1 knockout mice): 3.3 ± 0.1 nmol/mg/min
Vmax of hydrolysis ([6]; wild-type mice): 3.2 ± 0.2 nmol/mg/min
intact tripeptide in portal vein [7]: no intact tripeptide was found
